Data reported in ChEMBL document CHEMBL2177069, “Novel peptidomimetic compounds containing redox active chalcogens and quinones as potential anticancer agents” (Eur J Med Chem, 2012).
Calls of active or inactive are those of the source. The rule behind the calls is not given here.

Experiments:
Saccharomyces cerevisiae [1] = test: Growth inhibition of GSH2-deficient Saccharomyces cerevisiae YOL049W mutant at 20 ug/disc after 24 to 48 hrs by agar diffusion assay; type: functional; details: read-out: DIZ
Procedure, shortened: (§1)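 S. cerevisiae deletion mutants or wild type grown on YPD, seeded into liquid agar medium at an optical density of 0.1. 6 mm paper discs soaked with methanolic compound solution were placed on the plates and incubated at 30 °C. Growth was checked after 1 and 2 days, and the inhibition zone diameter was recorded in mm.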

Saccharomyces cerevisiae [2] = test: Growth inhibition of WSC4-deficient Saccharomyces cerevisiae YHL028W mutant at 20 ug/disc 24 to 48 hrs by agar diffusion assay; type: functional; details: read-out: DIZ; procedure, shortened: as §1
MCF7 [3] = test: Induction of Cell cycle arrest in human MCF7 cells assessed as S phase cells at IC50 concentration after 24 hrs by PI-staining based flow cytometric analysis (reference value: 19%); type: functional
Procedure, shortened: (§2)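 MCF-7 cells (10^6) were treated for 24 h, with methanol as the vehicle control. Cells were fixed in cold 70% methanol at 4 °C for one day, washed with PBS, and permeabilized with 0.1% saponin in PBS. They were stained with propidium iodide plus RNase for 30 min. DNA content was read by flow cytometry, giving percentages of cells per cell-cycle phase.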

A-431 [4] = test: Induction of apoptosis in human A431 cells assessed as late apoptotic cells at 8 uM after 12 hrs by FITC-annexin V/PI staining-based flow cytometric analysis (reference value: 7.4%); type: functional
MCF7 [5] = test: Induction of Cell cycle arrest in human MCF7 cells assessed as G2/M phase cells at IC50 concentration after 24 hrs by PI-staining based flow cytometric analysis (reference value: 13%); type: functional; procedure, shortened: as §2
Saccharomyces cerevisiae [6] = test: Growth inhibition of COX17-deficient Saccharomyces cerevisiae YLL009C mutant at 20 ug/disc after 24 to 48 hrs by agar diffusion assay; type: functional; details: read-out: DIZ; procedure, shortened: as §1
A-431 [7] = test: Induction of apoptosis in human A431 cells assessed as late apoptotic cells at 11 uM after 12 hrs by FITC-annexin V/PI staining-based flow cytometric analysis (reference value: 7.4%); type: functional
A-431 [8] = test: Induction of apoptosis in human A431 cells after 12 hrs by FITC-annexin V/PI staining-based flow cytometric analysis; type: functional, cell-based
Saccharomyces cerevisiae [9] = test: Growth inhibition of wild type Saccharomyces cerevisiae BY4741 at 20 ug/disc after 24 to 48 hrs by agar diffusion assay; type: functional; details: read-out: DIZ; procedure, shortened: as §1
[10] = Cytotoxicity against human PHF cells after 24 hrs by MTT assay; type: cell-based
Procedure, shortened: (§3)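 MTT assay. Cells were seeded at 50,000 cells/mL in medium with 10% fetal calf serum and grown for two days at 37 °C, 10% CO2. Serial dilutions of compound were then added for 24 h. MTT was added (final 0.5 mg/mL) for 2 h, and the formazan was pelleted, washed, dissolved in isopropanol with 0.4% HCl and read at 590 nm. IC50 is the concentration giving 50% of untreated-control absorbance, taken from dose-response curves; mean of two parallel experiments.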

A-431 [11] = test: Cytotoxicity against human A431 cells after 24 hrs by MTT assay; type: functional, cell-based; details: A-431, 24 h; procedure, shortened: as §3
A-431 [12] = test: Induction of apoptosis in human A431 cells assessed as early apoptotic cells at 11 uM after 12 hrs by FITC-annexin V/PI staining-based flow cytometric analysis (reference value: 0.6%); type: functional
MCF7 [13] = test: Induction of oxidative stress in human MCF7 cells assessed as decrease in GSH level at 5 uM after 1 hr by DTNB assay relative to control; type: functional; parameters: scale not given: the % may be the effect or the level left
Procedure, shortened: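 MCF-7 cells (10^6) were treated for 1 h at 37 °C, trypsinized, and washed twice with cold PBS. GSH was extracted with chilled 5% metaphosphoric acid at 4 °C for 2 h, then the lysate was centrifuged. Supernatant was mixed with 0.2 M sodium phosphate pH 8.0 and 0.04 mM DTNB for 10 min at room temperature. Absorbance was read at 412 nm against a reagent blank, and GSH was quantified from a standard curve.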

Saccharomyces cerevisiae [14] = test: Growth inhibition of RCK1-deficient Saccharomyces cerevisiae YGL158W mutant at 20 ug/disc after 24 to 48 hrs by agar diffusion assay; type: functional; details: read-out: DIZ; procedure, shortened: as §1
Saccharomyces cerevisiae [15] = test: Growth inhibition of SOD1-deficient Saccharomyces cerevisiae YJR104C mutant at 20 ug/disc after 24 to 48 hrs by agar diffusion assay; type: functional; details: read-out: DIZ; procedure, shortened: as §1
A-431 [16] = test: Induction of apoptosis in human A431 cells assessed as late apoptotic cells at 13 uM after 12 hrs by FITC-annexin V/PI staining-based flow cytometric analysis (reference value: 7.4%); type: functional
A498 = test: Cytotoxicity against human A498 cells after 24 hrs by MTT assay; type: functional, cell-based; details: A498, 24 h; procedure, shortened: as §3
A-431 [17] = test: Induction of apoptosis in human A431 cells assessed as early apoptotic cells at 8 uM after 12 hrs by FITC-annexin V/PI staining-based flow cytometric analysis (reference value: 0.6%); type: functional
A-431 [18] = test: Induction of apoptosis in human A431 cells assessed as caspase3/7 activation at 2.8 uM after 24 hrs by caspase-Glo assay; type: functional, cell-based
Procedure, shortened: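 A-431 cells (20,000/well, 384-well) were incubated with compound for 1, 2, 4, 6, 12 and 24 h in the dark at 37 °C, 5% CO2. Caspase-Glo 3/7 reagent was added for 30 min at room temperature in the dark. Luminescence was then read on a plate luminometer.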

Saccharomyces cerevisiae [19] = test: Growth inhibition of UFD2-deficient Saccharomyces cerevisiae YDL190C mutant at 20 ug/disc after 24 to 48 hrs by agar diffusion assay; type: functional; details: read-out: DIZ; procedure, shortened: as §1
Saccharomyces cerevisiae [20] = test: Growth inhibition of PST2-deficient Saccharomyces cerevisiae YDR032C mutant at 20 ug/disc 24 to 48 hrs by agar diffusion assay; type: functional; details: read-out: DIZ; procedure, shortened: as §1
MCF7 [21] = test: Cytotoxicity against human MCF7 cells after 24 hrs by MTT assay; type: functional, cell-based; details: MCF7, 24 h; procedure, shortened: as §3
Saccharomyces cerevisiae [22] = test: Growth inhibition of POS5-deficient Saccharomyces cerevisiae YPL188W mutant at 20 ug/disc after 24 to 48 hrs by agar diffusion assay; type: functional; details: read-out: DIZ; procedure, shortened: as §1
HUVEC = test: Cytotoxicity against human HUVEC cells after 24 hrs by MTT assay; type: cell-based; procedure, shortened: as §3
Saccharomyces cerevisiae [23] = test: Growth inhibition of GTT2-deficient Saccharomyces cerevisiae YLL060C mutant at 20 ug/disc after 24 to 48 hrs by agar diffusion assay; type: functional; details: read-out: DIZ; procedure, shortened: as §1
A-431 [24] = test: Induction of apoptosis in human A431 cells assessed as early apoptotic cells at 13 uM after 12 hrs by FITC-annexin V/PI staining-based flow cytometric analysis (reference value: 0.6%); type: functional
Saccharomyces cerevisiae [25] = test: Growth inhibition of SOD2-deficient Saccharomyces cerevisiae YHR008C mutant at 20 ug/disc 24 to 48 hrs by agar diffusion assay; type: functional; details: read-out: DIZ; procedure, shortened: as §1
MCF7 [26] = test: Induction of Cell cycle arrest in human MCF7 cells assessed as G0/1 phase cells at IC50 concentration after 24 hrs by PI-staining based flow cytometric analysis (reference value: 68%); type: functional; procedure, shortened: as §2

For `CC1=C([Se]CC(OC(=O)CC[Se]c2ccccc2)C(=O)NCCCCCC(=O)OCc2ccccc2)C(=O)c2ccccc2C1=O` (stereo not drawn), which zone of inhibition at 20 µg/disc (Saccharomyces cerevisiae [1]) is on record?
Its zone of inhibition at 20 µg/disc is 15 mm.

What about the zone of inhibition at 20 µg/disc (Saccharomyces cerevisiae [2]) of the same compound?
Its zone of inhibition at 20 µg/disc is 26 mm.

What about the Activity (MCF7 [3]) of the same compound?
Its Activity is 6.8%.

What about the Activity (A-431 [4]) of the same compound?
The Activity was 12.9%.

And the Activity (MCF7 [5])?
Its Activity is 6%.

And the zone of inhibition at 20 µg/disc (Saccharomyces cerevisiae [6])?
The zone of inhibition at 20 µg/disc was 15 mm.

What about the Activity (A-431 [7]) of the same compound?
Its Activity is 13.1%.

And the Activity (A-431 [8])?
Its Activity is “Dose-dependent effect”.

And the zone of inhibition at 20 µg/disc (Saccharomyces cerevisiae [9])?
The zone of inhibition at 20 µg/disc was 0 mm.

And the IC50 [10]?
The IC50 was 6 µM.

And the IC50 (A-431 [11])?
Its IC50 is 4 µM.

And the Activity (A-431 [12])?
Its Activity is 7.7%.

And the Activity (MCF7 [13])?
Its Activity is 62%.

And the zone of inhibition at 20 µg/disc (Saccharomyces cerevisiae [14])?
The zone of inhibition at 20 µg/disc was 15 mm.

What about the zone of inhibition at 20 µg/disc (Saccharomyces cerevisiae [15]) of the same compound?
The zone of inhibition at 20 µg/disc was 14 mm.

What about the Activity (A-431 [16]) of the same compound?
The Activity was 29.3%.

What about the IC50 (A498) of the same compound?
The IC50 was 4 µM.

And the Activity (A-431 [17])?
The Activity was 2.5%.

What about the Activity (A-431 [18]) of the same compound?
Its Activity is “Active”.

What about the zone of inhibition at 20 µg/disc (Saccharomyces cerevisiae [19]) of the same compound?
Its zone of inhibition at 20 µg/disc is 15 mm.

What about the zone of inhibition at 20 µg/disc (Saccharomyces cerevisiae [20]) of the same compound?
The zone of inhibition at 20 µg/disc was 16 mm.

What about the IC50 (MCF7 [21]) of the same compound?
Its IC50 is 9 µM.

And the zone of inhibition at 20 µg/disc (Saccharomyces cerevisiae [22])?
The zone of inhibition at 20 µg/disc was 17 mm.

What about the IC50 (HUVEC) of the same compound?
Its IC50 is 3 µM.

What about the zone of inhibition at 20 µg/disc (Saccharomyces cerevisiae [23]) of the same compound?
The zone of inhibition at 20 µg/disc was 25 mm.

And the Activity (A-431 [24])?
The Activity was 4.1%.

What about the zone of inhibition at 20 µg/disc (Saccharomyces cerevisiae [25]) of the same compound?
The zone of inhibition at 20 µg/disc was 19 mm.

And the Activity (MCF7 [26])?
The Activity was 87%.
